{"source": "ChEMBL document CHEMBL1153233", "about": "“Novel substituted (Z)-5-((N-benzyl-1H-indol-3-yl)methylene)imidazolidine-2,4-diones and 5-((N-benzyl-1H-indol-3-yl)methylene)pyrimidine-2,4,6(1H,3H,5H)-triones as potent radio-sensitizing agents” (2010)", "data": [{"test_system": "HT-29", "assay": "Radiosensitization activity against human HT-29 cells assessed as survival relative to control", "format": "functional", "procedure,_shortened": "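HT-29 colorectal adenocarcinoma cells exposed to analog at 25 µM (or DMSO vehicle) for 2 h at 37 °C, then irradiated with 4 Gy. Analog washed off, cells kept 14 days in fresh medium, colonies stained with crystal violet and counted. Surviving fraction taken as colonies over cells treated. Relative survival is survival with radiation plus analog divided by survival with radiation alone, with vehicle set at 1.0.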", "values": [{"smiles": "O=C1NC(=O)C(=Cc2cn(Cc3ccccc3)c3ccccc23)C(=O)N1", "Ratio": 1.35}, {"smiles": "O=C1NC(=O)C(=Cc2cn(Cc3ccc(Cl)cc3)c3ccccc23)C(=O)N1", "Ratio": 0.91}, {"smiles": "COc1ccc(Cn2cc(C=C3C(=O)NC(=O)NC3=O)c3ccccc32)cc1", "Ratio": 1.18}, {"smiles": "O=C1NC(=O)C(=Cc2cn(Cc3ccccc3Br)c3ccccc23)C(=O)N1", "Ratio": 1.14}, {"smiles": "O=C1NC(=O)/C(=C/c2cn(Cc3ccc(F)cc3)c3ccccc23)N1", "Ratio": 0.91}, {"smiles": "Cc1ccc(Cn2cc(/C=C3\\NC(=O)NC3=O)c3ccccc32)cc1", "Ratio": 1.06}, {"smiles": "N#Cc1ccc(Cn2cc(C=C3C(=O)NC(=O)NC3=O)c3ccccc32)cc1", "Ratio": 0.23}, {"smiles": "COC(=O)c1ccc(Cn2cc(C=C3C(=O)NC(=O)NC3=O)c3ccccc32)cc1", "Ratio": 0.64}, {"smiles": "O=C1NC(=O)/C(=C/c2cn(Cc3ccccc3)c3ccc(Cl)cc23)N1", "Ratio": 1.38}, {"smiles": "O=C1NC(=O)/C(=C/c2cn(Cc3ccccc3Br)c3ccccc23)N1", "Ratio": 1.18}, {"smiles": "Cc1ccc2c(c1)c(/C=C1\\NC(=O)NC1=O)cn2Cc1ccccc1", "Ratio": 1.18}, {"smiles": "COc1ccc2c(c1)c(C=C1C(=O)NC(=O)NC1=O)cn2Cc1ccccc1", "Ratio": 1.73}, {"smiles": "O=C1NC(=O)/C(=C/c2cn(Cc3ccccc3)c3ccc(Br)cc23)N1", "Ratio": 1.06}, {"smiles": "O=C1NC(=O)/C(=C/c2cn(Cc3ccc([N+](=O)[O-])cc3)c3ccccc23)N1", "Ratio": 1.14}, {"smiles": "N#Cc1ccc(Cn2cc(/C=C3\\NC(=O)NC3=O)c3ccccc32)cc1", "Ratio": 1.53}, {"smiles": "O=C1NC(=O)C(=Cc2cn(Cc3ccc([N+](=O)[O-])cc3)c3ccccc23)C(=O)N1", "Ratio": 0.44}, {"smiles": "COC(=O)c1ccc(Cn2cc(/C=C3\\NC(=O)NC3=O)c3ccccc32)cc1", "Ratio": 1}, {"smiles": "COc1ccc(Cn2cc(/C=C3\\NC(=O)NC3=O)c3cc(Br)ccc32)cc1", "Ratio": 1.29}, {"smiles": "O=C1NC(=O)/C(=C/c2cn(Cc3ccc(Cl)cc3)c3ccccc23)N1", "Ratio": 1.44}, {"smiles": "O=C1NC(=O)/C(=C/c2cn(Cc3ccccc3)c3ccccc23)N1", "Ratio": 1.3}, {"smiles": "O=C1NC(=O)C(=Cc2cn(Cc3ccccc3)c3ccc(Cl)cc23)C(=O)N1", "Ratio": 1.38}, {"smiles": "COc1ccc2c(c1)c(/C=C1\\NC(=O)NC1=O)cn2Cc1ccccc1", "Ratio": 1.38}]}]}
